Experimental data reported in article PMC11387586 (Pharmacology Research & Perspectives, 2024).
Several values for one entry are separate records, joined by “and”; a condition that tells them apart may be missing. Identical values can stand only once.

How the values were obtained:
[1] = Plasma pharmacokinetics of aficamten, M1a and M1b; format: in vivo, human
In short: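 About 3 mL K2EDTA blood was drawn predose and at 0.25–48 h, then every 24 h. Plasma was spun at about 2000G for 10 min at 4°C and stored at −20°C. Validated LC-MS/MS: parent on C18 with 10 mM ammonium acetate/acetonitrile gradient; M1a/M1b on a chiral column with 30:70 acetonitrile:10 mM ammonium acetate. Non-compartmental analysis gave Cmax, tmax, t1/2, AUCs, CL/F and Vz/F.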

[2] = Total radioactivity in plasma and whole blood; format: in vivo, human; settings: for Total radioactivity t1/2 / Total radioactivity tmax: median (range)
In short: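 About 4 mL K2EDTA blood was drawn at the PK time points. […] Counting ran at least 5 min with quench correction, in duplicate where possible. LLOQ was 9.57 ng equivalents/g for blood and 6.86 for plasma. Non-compartmental analysis; tmax and t1/2 given as median (range), others as geometric mean.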

[3] = Urinary excretion of aficamten, M1a and M1b; format: in vivo; settings: human, urine, oral, 20 mg, renal clearance (CLR), geometric mean
In short: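 Urine was collected predose, at 0–4, 4–8, 8–12 and 12–24 h, then every 24 h until discharge. Isopropyl alcohol equal to 20% of void mass was added, pools were kept at 4°C, and aliquots were frozen at −20°C. Urinary excretion of parent and M1a/M1b (fe0-tlast) and renal clearance came from non-compartmental analysis, given as geometric means.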

[4] = Mass balance: radioactive dose recovered in urine and feces; format: in vivo, human; settings: for Cumulative percent of radioactive dose recovered: urine
In short: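 8 healthy men each got one [14C]-labelled 20 mg oral capsule (about 100 μCi) with 240 mL water after a fast of at least 10 h. Urine was collected at 0–4, 4–8, 8–12 and 12–24 h, then every 24 h; feces every 24 h, homogenised in about 20:80 acetonitrile:water. Urine was counted directly by LSC; fecal homogenate was combusted first. Samples ran in duplicate. Collection continued until discharge criteria were met.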

[5] = Metabolite profiling of plasma; format: in vivo, human; settings: pooled samples 2 to 264 h
In short: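 Plasma taken at 2, 4, 12, 24, 72, 120, 168 and 264 h was pooled across participants by time point, in proportion to weight (1.2–2.5 g each), then counted by LSC. LC-HRMS profiling used fraction radioactivity counts. For chiral M1a/M1b separation, a 2–264 h pool ran on a cellulose column with reverse-phase gradient, 0.6 mL/min, over 15 min. Exposure = component AUC0-t / total radioactivity AUC0-t × 100.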

[6] = Metabolite profiling of urine; format: in vivo, human; settings: pooled urine
In short: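 Urine was pooled per participant into 0–336, 0–384 and 0–432 h pools (0.03–0.08% of each sample weight) and counted by LSC. Radiochromatograms came from LC-HRMS fractions. Chiral separation of M1a and M1b used a […] pool. Identification cut-off was 1% of dose; quantitation limit was 1% of run and 10 cpm peak height. % of dose = (% radioactivity in peak/100) × % of dose in sample.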

[7] = Metabolite profiling of feces; format: in vivo, human; settings: pooled feces
In short: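 Feces from single oral 20 mg (about 100 μCi) [14C] dosing was homogenised in about 20:80 acetonitrile:water. Metabolites were profiled by LC-HRMS with radioactivity counted in collected fractions. Identification cut-off was 1% of dose; quantitation limit was 1% of run and 10 cpm peak height. % of dose = (% radioactivity in peak/100) × % of dose in sample.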

Safety assessments = format: in vivo, human; settings: single oral 20 mg
In short: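 After one [14C] 20 mg oral dose, eight healthy men were monitored for vital signs, 12-lead ECG, clinical chemistry, haematology, urinalysis and adverse events at several time points. They stayed confined until at least Day 19 or until discharge criteria were met. A follow-up phone call came 7–9 days after discharge.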

[8] = cited from earlier work
[9] = cited from earlier work; remark: listed apart in the source
[10] = oral dose, cited from earlier work
[11] = tested on: naive rat intestinal contents; settings: anaerobic conditions; cited from earlier work
[12] = whole blood, geometric mean (CV%)

SMILES: CCc1nc(-c2ccc3c(c2)CC[C@H]3NC(=O)c2cnn(C)c2)no1 [Aficamten]
- Tmax ([1]; human, po, 20 mg): 2 h
- Vd/F ([1]; human, po, 20 mg): 690 L
- AUC ([1]; human, po, 20 mg, AUC0‐inf, single oral 20 mg, geometric mean (CV%)): 4440 ng·h/mL
- AUC ([1]; human, po, 20 mg, AUC0‐tlast, single oral 20 mg, geometric mean (CV%)): 4120 ng·h/mL
- Cmax ([1]; human, po, 20 mg, Cmax, single oral 20 mg, geometric mean (CV%)): 61.8 ng/mL
- half-life ([1]; human, po, 20 mg, t1/2, plasma, single oral 20 mg, median (range)): 99.6 h
- CL/F ([1]; single oral 20 mg, geometric mean (CV%)): 4.50 (32.1) L/h
- CL/F ([1]; single oral 20 mg, geometric mean (CV%), listed as aficamten): 4.50 L/h
- ratio of plasma analyte to plasma total radioactivity, AUC0‐inf ([2]; geometric mean): 0.290
- ratio of total radioactivity in whole blood: plasma based on AUC0‐inf ([2]; geometric mean): 0.566
- Total radioactivity Cmax ([2]; plasma, geometric mean (CV%)): 111 (43.2) ng/mL
- Total radioactivity t1/2 ([2]; plasma): 98.2 (80.1–230) h
- Total radioactivity tmax ([2]; plasma): 3.50 (1.00–6.00) h
- Total radioactivity AUC0‐inf [2, 12]: 8660 (23.7) h.ng/mL
- Total radioactivity AUC0‐tlast [2, 12]: 5710 (38.5) h.ng/mL
- Total radioactivity Cmax [2, 12]: 66.7 (44.9) ng/mL
- Total radioactivity t1/2 ([2]; whole blood): 100 (86.2–171) h
- Total radioactivity tmax ([2]; whole blood): 4.50 (1.00–16.0) h
- CL renal [3]: 0.0438 mL/min
- fraction of dose absorbed ([4]; based on recovery data): at least 0.95
- mean recovery of radiolabeled material ([4]; urine and feces combined, by 336 h postdose): 85.0%
- overall mean recovery of radioactivity in urine and feces ([4]; urine and feces combined, end of sampling period (600 h)): 89.7%
- Cumulative percent of radioactive dose recovered ([4]; 0–96 h, individual subject): 24.1% and 8.99% and 16.2% and 13.5% and 11.2% and 17.7% and 18.3% and 14.0%
- Cumulative percent of radioactive dose recovered ([4]; 0–96 h, mean): 15.5%
- Cumulative percent of radioactive dose recovered ([4]; 0–120 h, individual subject): 27.4% and 11.2% and 18.0% and 15.7% and 13.7% and 20.5% and 21.1% and 16.4%
- Cumulative percent of radioactive dose recovered ([4]; 0–120 h, mean): 18.0%
- Cumulative percent of radioactive dose recovered ([4]; 0–144 h, individual subject): 31.3% and 13.3% and 20.8% and 17.1% and 15.7% and 22.2% and 23.6% and 18.7%
- Cumulative percent of radioactive dose recovered ([4]; 0–144 h, mean): 20.3%
- Cumulative percent of radioactive dose recovered ([4]; 0–168 h, individual subject): 34.3% and 14.7% and 22.3% and 18.2% and 17.5% and 24.1% and 25.7% and 20.7%
- Cumulative percent of radioactive dose recovered ([4]; 0–168 h, mean): 22.2%
- Cumulative percent of radioactive dose recovered ([4]; 0–192 h, individual subject): 36.9% and 16.1% and 23.8% and 19.2% and 18.6% and 25.5% and 27.2% and 22.3%
- Cumulative percent of radioactive dose recovered ([4]; 0–192 h, mean): 23.7%
- Cumulative percent of radioactive dose recovered ([4]; 0–216 h, individual subject): 38.9% and 17.6% and 25.3% and 20.3% and 19.9% and 26.6% and 28.6% and 23.8%
- Cumulative percent of radioactive dose recovered ([4]; 0–216 h, mean): 25.1%
- Cumulative percent of radioactive dose recovered ([4]; 0–240 h, individual subject): 40.8% and 18.6% and 27.2% and 21.3% and 20.8% and 27.7% and 29.6% and 25.2%
- Cumulative percent of radioactive dose recovered ([4]; 0–240 h, mean): 26.4%
- Cumulative percent of radioactive dose recovered ([4]; 0–264 h, individual subject): 42.5% and 19.7% and 28.6% and 21.9% and 21.6% and 28.5% and 30.6% and 26.2%
- Cumulative percent of radioactive dose recovered ([4]; 0–264 h, mean): 27.5%
- Cumulative percent of radioactive dose recovered ([4]; 0–288 h, individual subject): 43.8% and 20.5% and 29.9% and 22.5% and 22.0% and 29.3% and 31.2% and 27.1%
- Cumulative percent of radioactive dose recovered ([4]; 0–288 h, mean): 28.3%
- Cumulative percent of radioactive dose recovered ([4]; 0–312 h, individual subject): 44.8% and 20.9% and 30.6% and 22.9% and 22.4% and 30.0% and 31.8% and 27.8%
- Cumulative percent of radioactive dose recovered ([4]; 0–312 h, mean): 28.9%
- Cumulative percent of radioactive dose recovered ([4]; 0–336 h, individual subject): 45.7% and 21.8% and 31.4% and 23.2% and 22.7%
- Cumulative percent of radioactive dose recovered ([4]; 0–336 h, mean): 29.5%
- AUC0‐t % of total radioactivity AUC0‐t [5]: 19.8%
- AUC0‐t % of total radioactivity AUC0‐t ([5]; listed as aficamten): approximately 19.8%
- Percent of radioactive dose in urine [6]: No unchanged aficamten was recovered
- Percent of radioactive dose in feces [7]: 5.07%
- Percent of radioactive dose in feces ([7]; listed as aficamten): approximately 5.07%
- tolerability (Safety assessments; 8 healthy male participants): well tolerated
- changes in vital signs, ECG measurements, laboratory values (Safety assessments; 8 participants): no clinically significant changes in vital signs, ECG measurements, or laboratory values
- deaths, serious AEs, AEs leading to discontinuation (Safety assessments; 8 participants): no deaths, and serious AEs or any AEs leading to discontinuation
- participants with an AE (diarrhea, mild, not considered related to treatment) (Safety assessments; 8 participants): 12.5%
- effect of food on absorption [8]: did not affect the extent of aficamten absorption
- time to steady state concentrations ([8]; multiple doses): ≤ 2 weeks
- PK parameters in moderate hepatic impairment versus normal hepatic function [9]: generally comparable
- percent of the [^14C]aficamten radioactive dose in bile ([10]; bile duct cannulated rats): trace level
- percent of the [^14C]aficamten radioactive dose in feces ([10]; intact rats): lack of detection
- radioactive dose excreted by the hepatobiliary route ([10]; rat): approximately 90%
- radioactive dose excreted in urine ([10]; rat): approximately 8%
- fate on incubation with rat intestinal contents [11]: completely cleared
